{"data": "Measurements of several laboratories", "HCK": "Tyrosine-protein kinase HCK (HCK, Homo sapiens, UniProt P08631)", "MAOB": "Amine oxidase [flavin-containing] B (MAOB, Homo sapiens, UniProt P27338)", "note": "Protocols differ between the studies behind these lines."}
{"Compound": "CCCCC(=O)Nc1ccc(-c2ccc3ncn(CCC)c(=O)c3c2)cn1", "target": "HCK", "test": "binding, competition with immobilised ligand", "setting": "0.5 µM", "endpoint": "remaining binding", "result": "98%"}
{"Compound": "C1=C/COCc2cc(ccc2OCCN2CCCC2)Nc2nccc(n2)-c2cccc(c2)COC/1", "target": "Ribosomal protein S6 kinase alpha-6, N-terminal kinase domain (RPS6KA6, Homo sapiens, UniProt Q9UK32)", "test": "cell-free assay", "setting": "0.1 µM", "endpoint": "remaining signal", "result": "78%"}
{"Compound": "Cc1cc(F)cc2c(CCC(=O)N[C@@H]3C(=O)NC[C@H]3O)c(-c3ccc(F)cc3)[nH]c12", "target": "Histamine H1 receptor (HRH1, Homo sapiens, UniProt P35367)", "test": "cell-free assay", "setting": "10 µM", "endpoint": "inhibition", "result": "17%"}
{"Compound": "O=C(Nc1cccc(F)c1)c1ccc2c(c1)C(=O)NC2=O", "target": "MAOB", "test": "enzyme activity, inhibitor", "setting": "1 µM", "endpoint": "inhibition", "result": "< 5%"}
{"Compound": "NC/C(=C\\F)COc1cccc(Cn2c(=S)[nH]c(=O)c3[nH]cnc32)c1", "target": "Beta-1 adrenergic receptor (ADRB1, Homo sapiens, UniProt P08588)", "test": "ligand displacement, radioligand", "setting": "10 µM", "endpoint": "inhibition", "result": "< 50%"}
{"Compound": "C#Cc1cc(-c2cc(Nc3nc(N[C@@H](C)c4ccc(F)cn4)ncc3Cl)n[nH]2)ccc1C=O", "target": "Serine/threonine-protein kinase N1 (PKN1, Homo sapiens, UniProt Q16512)", "test": "enzyme activity, inhibitor", "setting": "0.2 µM", "endpoint": "inhibition", "result": "38.5%"}
{"Compound": "O=C(Nc1ccccc1Br)c1ccc2c(c1)C(=O)NC2=O", "target": "MAOB", "test": "enzyme activity, inhibitor", "setting": "1 µM", "endpoint": "inhibition", "result": "< 5%"}
{"Compound": "C[C@H](NC(=O)C(=O)Nc1ccccc1C(C)(C)C)C(=O)N[C@@H](CC(=O)O)C(=O)COc1c(F)c(F)cc(F)c1F", "target": "Caspase-1 (Casp1, Mus musculus, UniProt P29452)", "test": "enzyme activity, inhibitor", "endpoint": "kinact/KI", "result": "4.27e+06 M⁻¹ s⁻¹"}
{"Compound": "O=C(Nc1ccc(F)c(F)c1)c1ccc2c(c1)C(=O)NC2=O", "target": "MAOB", "test": "enzyme activity, inhibitor", "setting": "1 µM", "endpoint": "inhibition", "result": "90.6%"}
{"Compound": "CC(=O)ON=C1C=CC(=C(C#N)c2ccccc2)C=C1", "target": "Receptor-interacting serine/threonine-protein kinase 3 (RIPK3, Homo sapiens, UniProt Q9Y572)", "test": "enzyme activity, inhibitor, ADP detection", "setting": "20 µM", "endpoint": "activity vs control", "result": "110%"}
{"Compound": "O=C(Nc1cc(Cl)cc(Cl)c1)c1ccc2c(c1)C(=O)NC2=O", "target": "MAOB", "test": "enzyme activity, inhibitor", "setting": "1 µM", "endpoint": "inhibition", "result": "89.3%"}
{"Compound": "COc1ccc2oc(-c3ccc4nc(N)oc4c3)c/c(=N\\c3ccccc3NC(=O)CCN)c2c1", "target": "HCK", "test": "binding", "setting": "1 µM", "endpoint": "remaining binding", "result": "108%"}
{"Compound": "Nc1nc2c(ncn2[C@@H]2O[C@H](COP(=O)(O)O)[C@@H](O)[C@H]2O)c(=O)[nH]1", "target": "GUK1 (Homo sapiens, UniProt Q16774)", "test": "enzyme activity, substrate", "endpoint": "Km", "result": "14.9 µM"}
{"Compound": "Cc1cc(S(=O)(=O)N[C@H]2CC[C@H](CN3CCN(c4ccc(C5CCC(=O)NC5=O)cc4F)CC3)CC2)ccc1Nc1ncc(C(F)(F)F)c(N2CCC[C@](C)(O)C2)n1 (some centres unmarked)", "target": "NUAK family SNF1-like kinase 2 (NUAK2, Homo sapiens, UniProt Q9H093)", "test": "binding, competition with immobilised ligand", "setting": "1 µM", "endpoint": "remaining binding", "result": "26%"}
